{
  "source": "paper PMC6440450",
  "about": "(International Journal of Nanomedicine, 2019)",
  "key": {"[1]": {"system": "human erythroleukemia cell line (HEL)", "assay": "In vitro cell proliferation", "type": "cell-based", "conditions": "72 hours exposure", "how_it_was_run": "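HEL cells were seeded at 5×10^3/well and treated 24 h later for 72 h. Doses were 12.5–2,500 nM for the lipid prodrug (free or nanocapsule-loaded) and 5–1,000 nM for the parent nucleoside; blank nanocapsules were excipient-matched. Pellets were frozen at −80°C for ≥48 h, then read by CyQuant. Medium-only wells defined 100% viability. Three independent experiments in quadruplicate; Mann–Whitney test.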"}, "HEL cells": {"system": "HEL cells", "assay": "Cell-cycle analysis", "type": "cell-based, human", "conditions": "72 hours, decitabine solution 1,000 nM", "how_it_was_run": "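HEL cells (RPMI 1640, 10% FBS, 1% antibiotics, 37°C, 5% CO2) were seeded at 5×10^4/well. After 24 h, they were treated with the test compound solution (1,000 nM), prodrug-loaded lipid nanocapsules (2,500 nM), excipient-matched blank nanocapsules or medium for 72 h. Cells were ethanol-fixed (70%, cold) and stained 15 min in the dark with 40 µg/mL propidium iodide plus 100 µg/mL RNase A. Phases were fitted by the Dean Jett Fox model. n=3 plates in triplicate; Mann–Whitney versus medium.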"}, "[2]": {"conditions": "decitabine solution, human plasma, same conditions, after 6 hours; cited from earlier work"}, "[3]": {"conditions": "phosphate buffer, 37°C, after 24 hours; cited from earlier work"}, "[4]": {"conditions": "cited from earlier work"}},
  "note": "Where two headings read alike, the source gives them in different places.",
  "data": [
    {"smiles": "Nc1ncn([C@H]2C[C@H](O)[C@@H](CO)O2)c(=O)n1", "note": "[Decitabine]", "values": [
      {"measurement": "Concentration above which cell viability decreased", "setting": "[1]", "value": "above 50 nM"},
      {"measurement": "Cells arrested in G2/M", "setting": "HEL cells", "value": 17.2, "unit": "%"},
      {"measurement": "Initial concentration recovered", "setting": "[2]", "value": "< 40", "unit": "%"},
      {"measurement": "Initial concentration recovered", "setting": "[3]", "value": "< 50", "unit": "%"},
      {"measurement": "Half-life in plasma", "setting": "[4]", "value": "15 to 25", "unit": "min"}
    ]}
  ]
}
